# Most compounds without a hit are left out; they make up all but 1.1% or so of the library.
# Cneo AK release: Cryptococcus neoformans lysis via adenylate kinase release | C. neoformans lysis, adenylate kinase release luminescence, 4 h; normalised: neutral wells 0, clomiphene wells 100 | lysis activity, % at 15 µM | hit rate 0.2% among 360,000;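 active means mean lysis activity across replicates of at least 80%, whatever share of replicates individually reach that level; inactive means mean lysis activity below 80%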
#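 Material: C. neoformans cells; Schedule: 4 h static compound exposure, 37 °C, read 1 h post-reagent; Measured by: adenylate kinase release luminescence; Read-out: signal increase indicating cell lysis; Controls: Clomiphene as positive lysis control.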
# PglD inh: blocks C. jejuni PglD acetyltransferase activity; purified PglD enzyme, DTNB colorimetric CoA detection; inhibition, % at 12.5 µM; hit rate 0.098% among 360,000; AID 602405; in the data active means inhibition above about 16%, passing the limit was not always enough
# CAL PDZ FP-1: human CAL PDZ-peptide interaction inhibition; hit rate 0.02% among 330,000; AID 504414; purified CAL PDZ, TMR-peptide fluorescence polarization, 1 h; Q9HD26; inhibition, % at 20 µM;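 active means highest replicate inhibition of at least 40%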;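 further: plate controls were DMSO neutral control wells for no effect and unlabeled competitor peptide control wells for full effect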
#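 Control set: unlabelled peptide and DMSO controls / Material: purified CerCALP PDZ construct / Timing: 1 h incubation at room temperature before polarization reading / Doses: 20 µM, one dose / Detection: fluorescence polarization (mP)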
# CAL PDZ FP-2: blocks peptide binding to the human CAL PDZ domain. inhibition, % at 24.9 µM. purified CAL PDZ, TMR-peptide fluorescence polarization, 1 h. hit rate 0.92% among 300,000;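 active means mean inhibition of at least 30% with at least half of replicates also reaching 30%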;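 further: 0% = DMSO neutral control and 100% = excess unlabeled competitor peptide PRC23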
# miR-122 sensor: miR-122 inhibition in Huh7 cells | AID 602342 | Huh7 miR-122 Renilla luciferase sensor, 48 h; neutral wells = 0, positive control = 100 | activation (reporter increase), % at 12.5 µM | hit rate 0.3% among 340,000;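 active means mean replicate activation score at least 90 and every replicate individually at or above 90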;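 further: higher luciferase means less miR-122 activity so hits act as miR-122 inhibitors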
# Active calls of the source: *; / = not tested or not shown; + = active, no number; [ ] = another dose, or the depositor's remark.
SMILES,Cneo AK release,PglD inh,CAL PDZ FP-1,CAL PDZ FP-2,miR-122 sensor
Cc1noc(C)c1NC(=O)N(C)C[C@@H]1Oc2c(NC(=O)c3nc4ccccc4s3)cccc2C(=O)N([C@@H](C)CO)C[C@H]1C,2.2,-3.8,/,/,5.6[16.7 µM]
CC1C/C(=C\c2ccccc2[N+](=O)[O-])c2nc3ccccc3c(C(=O)O)c2C1 (stereo unspecified),2.5,-1.4,-0.9,48.9*,/
Cc1ccc(S(=O)(=O)Nc2ccc3c(c2)CC(=O)N([C@@H](C)CO)C[C@H](C)[C@@H](CN(C)S(=O)(=O)c2c(C)noc2C)O3)cc1,-2.3,1.8,/,/,-2.9[16.7 µM]
O=C(C[C@@H]1CC[C@H]2[C@@H](COC[C@@H](O)CN2C(=O)C2CCCC2)O1)NCc1ccncc1,-2.0,4.3,/,/,138.2*[16.7 µM]
CC(=O)c1sc(NC(=O)c2cc(-c3ccccc3)nn2-c2ccccc2)nc1C,81.0*,-6.7,-4.7,-2.1,-7.8
CN(Cc1nc2ccccc2c(=O)[nH]1)C(=O)c1cccc(NC(=O)c2cccs2)c1,-0.5,2.9,-0.9,66.2*,-1.4
O=C(COC(=O)Cc1ccc(F)cc1)NC1CCCCC1,4.6,-0.6,0.3,33.6*,-11.9
CCOc1ccc(S(=O)(=O)/N=C(/Nc2ccc(C)c(S(=O)(=O)N3CCOCC3)c2)c2ccccc2)cc1,-0.7,-2.2,-1.2,/,106.6*
CC(=O)c1cccc(OCc2cc(C(=O)N3C[C@@H](C)O[C@@H](C)C3)no2)c1,1.8,7.0,0.9,4.8,-1.7
CN(C)C(=O)c1ccc(-c2ccc([C@@H]3[C@H]4CN(C(=O)C5CCCC5)CCCCN4[C@H]3CO)cc2)cc1,-1.6,-0.7,/,/,-27.8[16.7 µM]
Cn1c(NCc2cccc(Br)c2)nc2ccccc21,0.8,-0.3,-0.6,3.8,/
Cc1ccc2c(C)c(C(=O)N3CCN(Cc4ccccn4)CC3)oc2c1C,81.6*,-0.7,-2.5,-2.2,/
COc1ccc(OC)c(/C=C2\NC(=O)NC2=O)c1,/,/,-2.5,44.8*,/
Cc1cc(C)c(OCC(=O)Nc2ccc3c(c2)OCO3)cc1C,-1.3,-10.3,-1.6,+,6.2
O=C(c1ccc(Br)cc1)c1cc([N+](=O)[O-])ccc1N1CCCCC1,0.0,-1.5,-0.2,-4.2,185.3*
O=C(O)CCCC(=O)Nc1ccc(N2CCCC2)cc1,1.1,0.4,/,92.6*,-7.6
COCCNC(=O)c1onc(CSc2ccc(F)cc2)c1C(=O)NCCOC,-0.3,1.3,-0.9,31.1*,1.3
CC(C)CC1(C)N=C(c2ccccc2)C(=S)N1 (stereo unspecified),82.1*,1.5,-0.7,-3.1,13.8
O=C(O)CCCCCN1C(=O)CCC1=O,1.0,-4.0,/,45.3*,6.8
C/C=C/c1cnc2c(c1)C(=O)N([C@@H](C)CO)C[C@@H](C)[C@H](CN(C)C(=O)Nc1ccc(C(F)(F)F)cc1)O2,0.5,-3.7,/,/,18.4[16.7 µM]
CC(C)NC(=O)N[C@H]1CC[C@@H](CCNC(=O)C2CC2)O[C@H]1CO,92.2*,-3.3,/,/,/
C[C@@H]1CN([C@@H](C)CO)C(=O)c2cc(-c3ccc(C(=O)N(C)C)cc3)cnc2O[C@@H]1CN(C)C(=O)C1CC1,-3.2,3.6,/,/,-9.2[16.7 µM]
COc1cc(C2C(C#N)=C(N)N(N(C)C)C3=C2C(=O)CC(C)(C)C3)cc(OC)c1OC (stereo unspecified),/,/,-0.9,44.3*,/
Cc1ccc(C)c(OCC(=O)Nc2ccc3c(c2)OCO3)c1,/,/,-1.0,-2.7,/
COc1ccc(S(=O)(=O)N(C)C[C@@H]2OCCCC[C@H](C)Oc3ccc(NS(=O)(=O)c4cccs4)cc3C(=O)N([C@H](C)CO)C[C@H]2C)cc1,-1.0,-3.4,/,/,4.1[16.7 µM]
SMILES,Cneo AK release,PglD inh,CAL PDZ FP-1,CAL PDZ FP-2,miR-122 sensor
O=C(C[C@H]1CC[C@@H](NC(=O)Cc2ccccn2)[C@@H](CO)O1)NCCc1ccccc1,-0.9,0.5,/,/,/
COC(=O)c1ccccc1S(=O)(=O)Oc1ccc(-c2ccc(C(=O)O)cc2)cc1,1.1,6.3,-1.0,-1.6,3.2
COc1ccc(-c2ccc3n(c2=O)C[C@@H]2[C@@H](CO)[C@H](C(=O)N(C)C)N(CC4CC4)[C@H]32)cc1,7.1,-2.3,/,/,9.8[16.7 µM]
C/C=C/c1ccc([C@H]2[C@@H](C#N)N(S(=O)(=O)c3cccc(F)c3)[C@H]2CO)cc1,90.6*,3.7,/,/,/
CN1C(=O)c2cc(NC(=O)Cc3ccccc3)ccc2OC[C@@H]2O[C@H](CC(=O)NC3CCC3)CC[C@@H]21,-3.1,-0.3,/,/,125.0*[16.7 µM]
CNC[C@@H]1Oc2c(NS(=O)(=O)c3cccs3)cccc2C(=O)N([C@@H](C)CO)C[C@H]1C,86.5*,-27.2,/,/,-3.1[16.7 µM]
CCCCc1ccc(NC(=O)COC(=O)c2ccc3ncsc3c2)cc1,9.9,1.9,/,/,-13.9

# Bioassay records deposited in PubChem BioAssay by Broad Institute.
